PKA-R2B act = activators of PKA-R2B holoenzyme, primary screen, biochemical, fluorescence polarization, Cy5-IP20, human | cAMP-dependent protein kinase catalytic subunit beta (Homo sapiens) + cAMP-dependent … | PKA-R2B holoenzyme dissociation; R2B truncated from residue 108, S112A mutant; 0% DMSO only, 100% 113 µM cGMP | activation, % at 11.4 µM | hit rate 0.079% among 340,000;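 active = activation above a cutoff set at the mean over all compounds plus 3 SD, cut at about 18% in these data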;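 also: higher means more holoenzyme dissociation and a rise in polarization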
proCasp3 act = activators of human procaspase-3 D3A mutant, primary screen, biochemical, absorbance, PC-3 D3A mutant, single concentration | Caspase-3 (Homo sapiens), P42574 | activation, % at 8.5 µM | recombinant procaspase-3 D3A, Ac-DEVD-pNA absorbance 405 nm | hit rate 0.11% among 330,000;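 active = activation above the mean of all tested compounds plus 3 SD, cut at about 21% in these data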
Target sequence (P42574 whole entry D9A/D28A/D175A): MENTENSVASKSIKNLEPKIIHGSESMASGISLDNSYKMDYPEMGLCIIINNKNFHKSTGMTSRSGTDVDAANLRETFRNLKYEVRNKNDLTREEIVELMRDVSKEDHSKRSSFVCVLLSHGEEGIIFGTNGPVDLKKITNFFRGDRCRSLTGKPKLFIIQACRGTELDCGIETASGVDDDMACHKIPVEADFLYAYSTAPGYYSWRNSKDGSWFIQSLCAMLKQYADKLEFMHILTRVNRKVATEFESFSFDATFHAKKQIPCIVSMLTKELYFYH
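Assay system: Autoprocessing-dead procaspase-3 D3A mutant enzyme; also added: Ac-DEVD-pNA; doses: one concentration, 8.5 µM nominal, 0.8% DMSO; times: 1 h compound preincubation, 2 h substrate hydrolysis at 25 °C; technique: 405 nm absorbance of p-nitroaniline, reads at 0 and 120 min; measure: % activation between DMSO and enzyme-spiked controls; repeats: single replicate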
PKA-R1A activ = activators of PKA-R1A holoenzyme, primary screen, biochemical, fluorescence polarization, Cy5-IP20, bovine R1A, mouse PKAc; cAMP-dependent protein kinase type I-alpha regulatory subunit (Bos taurus) + …; PKA-R1A dissociation; scaled: DMSO 0%, 113 µM cGMP 100%; activation, % at 11.4 µM; hit rate 0.083% among 340,000; AID 504707, 2011;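 active = percent activation above the mean of all tested compounds plus 3 SD, cut at about 19% in these data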;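 also: higher means more PKAc released from R1A so a rise in polarization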
procasp7 counter = procaspase-7 activators, primary screen, counter-screen for procaspase-3 activator project, biochemical, absorbance, HTS, human; Caspase-7 (Homo sapiens), P55210; recombinant procaspase-7, Ac-DEVD-pNA absorbance 405 nm; D23A/D198A/D206A triple mutant, cannot self-cleave; scale: DMSO 0, 5 µM enzyme 100; activation, % at 8.5 µM; hit rate 0.093% among 330,000; AID 463210, 2010;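 active = percent activation above the screen-wide mean plus 3 SD, cut at about 25% in these data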
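Detection: p-Nitroaniline absorbance at 405 nm, read at 0 and 120 min; system: Uncleavable procaspase-7 mutant enzyme; evaluation: % activation from two-timepoint absorbance difference, scaled to controls; times: 1 h enzyme–compound preincubation and 2 h substrate reaction, both 25 °C; buffer or medium: Zinc-free HEPES pH 7.4 with 300 mM NaCl, 0.01% Triton X-100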
R1A FP artifact = FP signal interference without PKA proteins, confirmation, artefact control for PKA-R1A activator project, biochemical, fluorescence polarization, triplicate; Cy5-IP20 peptide alone, fluorescence polarization artifact counterscreen; activation, % at 11.4 µM; shares compounds with PKA-R1A activ; hit rate 7% among 280;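 active = mean activation over triplicate runs exceeds the adjusted cutoff derived for the parent primary screen, cut at about 19% in these data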;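 also: no PKA protein present so any polarization rise reflects compound interference; higher means stronger polarization artifact and likely false positive in parent screen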
PKA-R1A act conf = activators of PKA-R1A holoenzyme, confirmation, biochemical, fluorescence polarization, Cy5-IP20, triplicate. AID 504800, 2011. hit rate 9% among 280. PKA-R1A holoenzyme dissociation. activation, % at 11.4 µM. shares compounds with PKA-R1A activ;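 active = mean activation over replicate wells exceeds the adjusted hit threshold taken from the earlier primary screen, cut at about 20% in these data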
Target sequence (P00514 whole entry, looked up): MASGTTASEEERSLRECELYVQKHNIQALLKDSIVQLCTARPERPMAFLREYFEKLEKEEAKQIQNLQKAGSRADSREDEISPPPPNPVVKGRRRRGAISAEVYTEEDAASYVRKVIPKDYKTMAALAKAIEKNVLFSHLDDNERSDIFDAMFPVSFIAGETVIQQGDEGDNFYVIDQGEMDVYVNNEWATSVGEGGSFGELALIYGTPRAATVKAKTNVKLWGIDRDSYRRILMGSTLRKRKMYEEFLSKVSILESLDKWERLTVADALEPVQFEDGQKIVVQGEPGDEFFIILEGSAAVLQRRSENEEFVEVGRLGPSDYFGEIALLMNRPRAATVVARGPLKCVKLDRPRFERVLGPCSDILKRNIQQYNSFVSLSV
Large screens that a line does not name were inactive (follow-up assays come after a bar, where shown). Compounds with a hit are over-represented: about 0.29% of the library has one in this group of screens.

COc1ccc2c(c1OC)C(=O)OC2Nc1ncccc1C (stereo not given)	PKA-R1A activ 19 | R1A FP artifact inactive | PKA-R1A act conf inactive
Cc1[nH]c(=O)[nH]c(=O)c1S(=O)(=O)NCCc1ccc(S(N)(=O)=O)cc1	none
CCCCCCCn1c(C)nnc1-c1cnn(C)c1N	PKA-R1A activ 20 | R1A FP artifact inactive | PKA-R1A act conf inactive
Cc1c(N2C(=O)c3ccc(F)cc3C2=O)c(=O)n(-c2ccccc2)n1C	none
Cc1ccc(S(=O)(=O)n2cnc(C)c2)cc1	PKA-R1A activ 20 | R1A FP artifact inactive | PKA-R1A act conf inactive
CCCC(=O)C1=C(N(C)c2ccccc2)CC(C)(C)CC1=O	none
CCN1CCc2c(sc(NC(=O)c3ccc(S(=O)(=O)N(C)c4ccccc4)cc3)c2C(=O)NC)C1	none
CCCCS(=O)(=O)N1CCCC(C(=O)Nc2ccc3c(c2)CCC3)C1 (stereo not given)	PKA-R1A activ 19 | R1A FP artifact inactive | PKA-R1A act conf inactive
Cc1cc(C)c2c(CC(=O)NNC(=O)c3ccccc3)coc2c1	PKA-R1A activ 27 | R1A FP artifact inactive | PKA-R1A act conf inactive
Cc1nc(NS(=O)(=O)c2ccccc2)sc1C(C)(C)C	none
CC1=NN(c2ccc(C)cc2C)C(=O)C1C(c1ccccc1)C1C(=O)N(c2ccc(C)cc2C)N=C1C (stereo not given)	none
CCN(CC(=O)Nc1ccccc1OC)C(=O)CSCc1ccc(C)cc1	PKA-R1A activ 22 | R1A FP artifact inactive | PKA-R1A act conf inactive
CC(NC(=O)c1cc2c(cc1Cl)N1CCCCCC1=NS2(=O)=O)c1ccc(S(N)(=O)=O)cc1 (stereo not given)	none
COc1ccc(NC(=O)c2cc3c(=O)n(C)c4ccccc4c3s2)cc1OC	none
CSCC[C@H](NC(=O)c1nn(C)c(=O)c2ccccc12)c1nc2ccccc2[nH]1	PKA-R1A activ 20 | R1A FP artifact inactive | PKA-R1A act conf inactive
N#Cc1ccc(C(=O)NCCCSc2ccccc2)cc1	none
O=C(O)C1C2CCC(C2)C1C(=O)NCc1ccco1 (stereo not given)	none
Cc1cccn2c(CN[C@@H]3CCCC[C@H]3c3ccccc3)c(C(=O)N3CCOCC3)nc12	PKA-R1A activ 19 | R1A FP artifact inactive | PKA-R1A act conf inactive
Cc1nc(-c2ccc(Cl)cc2)sc1C1(C)CC(c2ccc(OC(F)(F)F)cc2)=NO1 (stereo not given)	none
CCC(C)CCN1C(Nc2ccccc2)=NC[C@@H]1Cc1ccccc1 (stereo not given in full)	none
COc1ncnc2c1oc1nc(CC(C)C)c3c(c12)CC(C)(C)OC3	PKA-R1A activ 20 | R1A FP artifact inactive | PKA-R1A act conf inactive
CCOC(=O)N1CCc2c(sc3nc(SC(C)C)n(N)c(=O)c23)C1	none
C(=C\c1nc(-c2ccccc2)no1)/c1ccccc1	none
COc1ccc(/C=C/C(=O)OCCNC(=O)c2ccncc2)cc1OC	none
COc1cccc2cc(-c3nnc(SCC(=O)Nc4cc(C(F)(F)F)ccc4Cl)n3N)oc12	PKA-R1A activ 20 | R1A FP artifact inactive | PKA-R1A act conf inactive
CCOC(=O)N1CCc2c(sc3ncn(C)c(=O)c23)C1	PKA-R1A activ 19 | R1A FP artifact inactive | PKA-R1A act conf inactive
CCC(C)(C)n1nnnc1C(c1ccc(C)cc1)N1CCN(C(=O)c2ccco2)CC1 (stereo not given)	none
Cc1cccc(NC(=O)c2sc(C)nc2C)c1	PKA-R1A activ 19 | R1A FP artifact inactive | PKA-R1A act conf inactive
O=C(/C=C/c1ccccc1)Nc1cccc(C(=O)NC2CC2)c1	PKA-R1A activ 19 (no result: proCasp3 act, procasp7 counter) | R1A FP artifact inactive | PKA-R1A act conf inactive
CCc1ccc(NC(=O)CSc2nnc(-c3ccccn3)n2C)cc1	PKA-R1A activ 19 | R1A FP artifact inactive | PKA-R1A act conf inactive
Nc1cc(-c2ccco2)no1	none
COc1cccc(C2C(C#N)=C(N)OC(C(C)(C)C)=C2C#N)c1 (stereo not given)	none
O=C(NCC(=O)N1CCN(c2ccc(C(F)(F)F)cn2)CC1)c1ccc(Br)o1	none
O=C1/C(=C/c2cccnc2)SC(=S)N1CC1CCCO1 (stereo not given)	PKA-R1A activ 25 | R1A FP artifact inactive | PKA-R1A act conf inactive
CC1=NN(c2ccc([N+](=O)[O-])cc2)C(=O)/C1=C\N(C)C	none
COC(=O)C1(C)NC(=O)c2ccccc2N1 (stereo not given)	none
CC1CCC2(CC1)NC(=S)N(c1ccccc1)N2 (stereo not given)	PKA-R1A activ 19 | R1A FP artifact inactive | PKA-R1A act conf inactive
COc1ccc(C)cc1NC(=O)CO/N=C(\N)CC(=O)Nc1ccccc1OC	PKA-R1A activ 20 | R1A FP artifact inactive | PKA-R1A act conf inactive
Cc1cc(C)c2c(CC(=O)NC(C)C)coc2c1	none
COC(=O)C1(C)Nc2ccccc2C(=O)N1c1ccccc1OC (stereo not given)	PKA-R1A activ 23 | R1A FP artifact inactive | PKA-R1A act conf inactive
Cc1c(N(C)S(=O)(=O)c2cccc(C(=O)NC(C)C)c2)c(=O)n(-c2ccccc2)n1C	none
COc1ccc(/C=C2/S/C(=N/S(=O)(=O)Cc3ccccc3)NC2=O)cc1OC	PKA-R1A activ 23 | R1A FP artifact inactive | PKA-R1A act conf inactive
O=C(CCCc1ccccc1)NCc1ccccc1Cl	none
CCOc1ccccc1Nc1nc(N)nc(CSc2nncn2C)n1	PKA-R1A activ 21 | R1A FP artifact inactive | PKA-R1A act conf inactive
Cc1ccc(C(C(=O)NC2CCCC2)N(C(=O)c2csnn2)c2ccccc2)o1 (stereo not given)	PKA-R1A activ 20 | R1A FP artifact inactive | PKA-R1A act conf inactive
O=C(NC(Cc1ccccc1)C(=O)O)/C(=C/c1ccc([N+](=O)[O-])cc1)NC(=O)c1ccccc1 (stereo not given)	none
Cc1[nH]c(=O)[nH]c(=O)c1S(=O)(=O)Nc1ccc(S(N)(=O)=O)cc1	PKA-R1A activ 20 | R1A FP artifact inactive | PKA-R1A act conf inactive
Oc1c(Cl)cc(Cl)cc1C(C#Cc1ccccc1)N1CCOCC1 (stereo not given)	none
COc1ccc(N2C(=O)CSC2c2ccc([N+](=O)[O-])cc2)cc1 (stereo not given)	PKA-R1A activ 20 | R1A FP artifact inactive | PKA-R1A act conf inactive
Cc1cccn2c(CNC3CCCc4ccccc43)c(C(=O)N3CCOCC3)nc12 (stereo not given)	none
